For six compounds, MIC and Activity results are on record in ChEMBL document CHEMBL3272204, “Products from furans. 1. Sunthesis and anticoccidial and antimicrobial activity of 5-amino-5,6-dihydro-6-methoxy-2-methyl-2-(4'-biphenylyl)-2H-pyran-3(4H)-ones and related compounds” (1976).

By MIC is commonly meant the least concentration at which growth counts as inhibited.

The test system of experiment [1] is Staphylococcus. The experiment is described as follows: Antibacterial activity against penicillin-resistant Staphylococcus pyogenes assessed as growth inhibition after 24 hrs. Format: functional. Put shortly:
(§1)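 Halving (twofold) serial dilutions of compound in nutrient broth, in vitro. Incubated 24 hr at 37°. Value reported is the lowest concentration that inhibited growth.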

In another experiment the test system is Pseudomonas aeruginosa. The experiment is described as follows: Antibacterial activity against Pseudomonas aeruginosa assessed as growth inhibition after 24 hrs. It is filed as functional. In short, it runs like this: (§2)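 Twofold serial dilutions in nutrient broth. The minimum concentration inhibiting visible growth was read after 24 hr incubation at 37°.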

Another experiment concerns Klebsiella aerogenes. Briefly: Antibacterial activity against Aerobacter aerogenes assessed as growth inhibition after 24 hrs. It is filed as functional. In short, it runs like this:
as §2

Experiment [2] concerns Eimeria acervulina. Briefly: Anticoccidal activity against Eimeria acervulina assessed as improved weight gain and mortality in chicken relative to noninfected control. Format: functional, organism-based. Put shortly: (§3)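 Chickens with experimental coccidiosis received compound orally in the diet at 0.05%, starting 1 day before infection. Efficacy was judged 6 days later from survival and weight gain.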

The next experiment deals with Klebsiella pneumoniae. The experiment is described as follows: Antibacterial activity against Klebsiella pneumoniae assessed as growth inhibition after 24 hrs. Format: functional. In short, it runs like this: as §2
Another experiment relates to Nannizzia gypsea. The experiment is described as follows: Antifungal activity against Microsporum gypseum assessed as growth inhibition after 10 days at 28 degC. Format: functional. Put shortly: (§4)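 Twofold serial dilutions in Sabouraud broth. The minimum inhibitory concentration was read after 10 days at 28°.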
Another experiment relates to Enterococcus faecalis. Briefly: Antibacterial activity against Streptococcus faecalis assessed as growth inhibition after 24 hrs. Format: functional. In short, it runs like this: as §2
A short description of experiment [3]: (§5) Antibacterial activity against Salmonella pullorum assessed as growth inhibition after 24 hrs. It is filed as functional, Salmonella enterica subsp. enterica serovar Pullorum. As to conditions: Salmonella enterica, 24 h; read-out: MIC. In short, it runs like this: as §2
The next experiment relates to Proteus vulgaris. Briefly: Antibacterial activity against Proteus vulgaris assessed as growth inhibition after 24 hrs. It is filed as functional. In short, it runs like this: as §2
Another experiment relates to Escherichia coli. The experiment is described as follows: Antibacterial activity against Escherichia coli 198 assessed as growth inhibition after 24 hrs. It is filed as functional. Put shortly: as §2
The subject of experiment [4] is Eimeria tenella. The experiment is described as follows: Anticoccidal activity against Eimeria tenella assessed as improved weight gain in chicken at 0.05%, po. It is filed as functional, organism-based. Put shortly:
as §3

The subject of a further experiment is Serratia marcescens. The experiment is described as follows: Antibacterial activity against Serratia marcescens assessed as growth inhibition after 24 hrs. It is filed as functional. In short, it runs like this: as §2
Experiment [5] concerns Staphylococcus. The experiment is described as follows: Antibacterial activity against penicillin-sensitive Staphylococcus pyogenes assessed as growth inhibition after 24 hrs. It is filed as functional. In short, it runs like this:
as §1

Experiment [6] can be described thus: Antifungal activity against Trichophyton granulosum assessed as growth inhibition after 10 days at 28 degC. Format: functional. As to conditions: Trichophyton mentagrophytes var. granulosum. Put shortly: as §4
Experiment [7] deals with Eimeria tenella. The experiment is described as follows: Anticoccidal activity against Eimeria tenella assessed as improved weight gain in chicken at 0.002%, po. Format: functional, organism-based.
Experiment [8] relates to Eimeria tenella. The experiment is described as follows: Anticoccidal activity against Eimeria tenella assessed as improved weight gain and mortality in chicken relative to noninfected control. Format: functional, organism-based. In short, it runs like this: as §3
A further experiment deals with Candida albicans. The experiment is described as follows: Antifungal activity against Candida albicans assessed as growth inhibition after 5 days at 37 degC. Format: functional. In short, it runs like this: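 Twofold serial dilutions in Sabouraud broth. The minimum inhibitory concentration was read after 5 days at 37°.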
For experiment [9], the system named is Salmonella enterica subsp. enterica serovar Pullorum. The experiment is described as §5. It is filed as functional. Put shortly:
as §2

Experiment [10] deals with Eimeria acervulina. Briefly: Anticoccidal activity against Eimeria acervulina assessed as improved weight gain in chicken. It is filed as functional, organism-based. Put shortly:
as §3

[11] abbreviates: Staphylococcus, 24 h, read-out: MIC.
Setting [12] is: Nannizzia gypsea, 240 h, read-out: MIC.

In brackets after ≈: the same amount, converted by molar mass. Activity calls are given as the source filed them. The calls are words filed in the database; no cut-off is given here.

With `COC1OC(C)(c2ccc(-c3ccccc3)cc2)C(=O)CC1N1CCN(C)CC1` (stereo unspecified), the MIC was 6.2 µg/mL (≈ 15.7 µM) in the experiment on Staphylococcus [1] (setting [11]); 6.2 µg/mL (≈ 15.7 µM) in the experiment with Pseudomonas aeruginosa (Pseudomonas aeruginosa, 24 h, read-out: MIC); 6.2 µg/mL (≈ 15.7 µM) in the experiment with Klebsiella aerogenes (Klebsiella aerogenes, 24 h, read-out: MIC); 6.2 µg/mL (≈ 15.7 µM) in the experiment on Klebsiella pneumoniae (Klebsiella pneumoniae, 24 h, read-out: MIC); 3.2 µg/mL (≈ 8.11 µM) with Nannizzia gypsea (setting [12]); 6.2 µg/mL (≈ 15.7 µM) with Enterococcus faecalis (Enterococcus faecalis, 24 h, read-out: MIC). Besides, the MIC in experiment [3] was 6.2 µg/mL (≈ 15.7 µM); in the experiment on Proteus vulgaris (Proteus vulgaris, 24 h, read-out: MIC) it was 6.2 µg/mL (≈ 15.7 µM); in the experiment on Escherichia coli (Escherichia coli, 198, 24 h, read-out: MIC), 6.2 µg/mL (≈ 15.7 µM); in the experiment with Serratia marcescens (Serratia marcescens, 24 h, read-out: MIC), 6.2 µg/mL (≈ 15.7 µM); in the experiment with Staphylococcus [5] (setting [11]), 6.2 µg/mL (≈ 15.7 µM); in experiment [6], 1.6 µg/mL (≈ 4.06 µM). Moreover, in the experiment on Eimeria acervulina [2], the result was Active. The outcome in the experiment on Eimeria tenella [4] was inactive.
Regarding `CCCCc1cc2c(=O)c(C(=O)OC)c[nH]c2cc1OCc1ccccc1`, in the experiment on Eimeria tenella [7], the result was Active.
With `COC1C=CC(=O)C(C)(c2ccc(-c3ccccc3)cc2)O1` (single isomer, unassigned; isomer 1), the outcome in the experiment with Eimeria tenella [4] was inactive. For the same compound, in [6], the MIC amounted to 8 µg/mL (≈ 27.2 µM).
Consider `CNC(=O)OC1C=CC(=O)C(C)(c2ccc(-c3ccccc3)cc2)O1` (stereo unspecified), for which the MIC result (in the experiment with Staphylococcus [1]; with Pseudomonas aeruginosa; with Klebsiella aerogenes; in the experiment with Klebsiella pneumoniae; with Enterococcus faecalis; in [9]) was “inactive” each time. For the same compound, the MIC result in the experiment with Proteus vulgaris, in the experiment on Escherichia coli, in the experiment on Serratia marcescens and with Staphylococcus [5] was “inactive” in each case. In the experiment with Eimeria tenella [8], the result was Active. For the same compound, the MIC in the experiment on Candida albicans (Candida albicans, 120 h, read-out: MIC) stood at 250 µg/mL (≈ 741 µM); with Nannizzia gypsea (setting [12]), 1.6 µg/mL (≈ 4.74 µM); in [6] it was 1.6 µg/mL (≈ 4.74 µM). In addition, the result in the experiment on Eimeria acervulina [10] was inactive.
Take `COC1OC(C)(c2ccc(-c3ccccc3)cc2)C(O)CC1N1CCOCC1` (stereo unspecified): the MIC entry in the experiment on Staphylococcus [1], in the experiment with Pseudomonas aeruginosa, in the experiment on Klebsiella aerogenes, with Klebsiella pneumoniae, in the experiment on Candida albicans and in the experiment on Nannizzia gypsea was “inactive” each time. Also, the MIC entry (with Enterococcus faecalis; in [9]; in the experiment on Proteus vulgaris; in the experiment on Escherichia coli; in the experiment with Serratia marcescens; in the experiment on Staphylococcus [5]) was “inactive” each time. Besides, the MIC entry in [6] is “inactive”. Moreover, the result with Eimeria tenella [4] was inactive.
For `CNC1CC(O)C(C)(c2ccc(-c3ccccc3)cc2)OC1OC` (stereo unspecified), the MIC result in the experiment on Staphylococcus [1], in the experiment with Pseudomonas aeruginosa, in the experiment on Klebsiella aerogenes, in the experiment on Klebsiella pneumoniae, in the experiment on Candida albicans and in the experiment with Nannizzia gypsea was “inactive” in each case. The MIC result (in the experiment with Enterococcus faecalis; in experiment [9]; with Proteus vulgaris; in the experiment on Escherichia coli; in the experiment on Serratia marcescens; with Staphylococcus [5]) was “inactive” throughout. The MIC entry in experiment [6] was “inactive”. The result in the experiment with Eimeria tenella [4] and in the experiment with Eimeria acervulina [10] was inactive.
